The source made the active and inactive calls. The calls are words filed in the database; no cut-off is given here.
Columns and labels:
Heat shock protein HSP90 [1] = target: T1, Heat shock protein HSP90 (Homo sapiens, UniProt P07900+P08238); assay: Inhibition of HSP90 in human NCI-H1299 cells assessed as reduction in AKT protein levels at 10 uM incubated for 12 hrs by immunoblotting method; type: cell-based
Procedure, shortened: (§1)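 NCI-H1299 cells were treated for 12 h and lysed in RIPA buffer with protease inhibitors. Equal protein was loaded per lane, run on a gel and transferred to nitrocellulose. Membranes were blocked in TBST with 3% BSA for 1 h at room temperature, then probed with primary antibody for 2 h and secondary antibody for 1 h, both at room temperature. Bands were detected by ECL.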

Heat shock protein HSP90 [2] = target: T1, Heat shock protein HSP90; assay: Inhibition of geldanamycin-BODIPY binding to full-length HSP90 (unknown origin) by fluorescence polarization based competition assay; type: protein assay
Procedure, shortened: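 Fluorescence polarization competition using full-length HSP90 and geldanamycin-BODIPY as probe.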

Heat shock protein HSP90 [3] = target: T1, Heat shock protein HSP90; assay: Inhibition of HSP90 in human NCI-H1299 cells assessed as reduction in c-MET protein levels at 10 uM incubated for 12 hrs by immunoblotting method; type: cell-based; procedure, shortened: as §1
[4] = target: T2, [Pyruvate dehydrogenase (acetyl-transferring)] kinase isozyme 1, mitochondrial (Homo sapiens, UniProt Q15118); assay: Inhibition of recombinant PDHK1 (unknown origin) expressed in Escherichia coli at 10 uM incubated for 1 hr by ELISA
T2 sequence (Q15118 whole entry): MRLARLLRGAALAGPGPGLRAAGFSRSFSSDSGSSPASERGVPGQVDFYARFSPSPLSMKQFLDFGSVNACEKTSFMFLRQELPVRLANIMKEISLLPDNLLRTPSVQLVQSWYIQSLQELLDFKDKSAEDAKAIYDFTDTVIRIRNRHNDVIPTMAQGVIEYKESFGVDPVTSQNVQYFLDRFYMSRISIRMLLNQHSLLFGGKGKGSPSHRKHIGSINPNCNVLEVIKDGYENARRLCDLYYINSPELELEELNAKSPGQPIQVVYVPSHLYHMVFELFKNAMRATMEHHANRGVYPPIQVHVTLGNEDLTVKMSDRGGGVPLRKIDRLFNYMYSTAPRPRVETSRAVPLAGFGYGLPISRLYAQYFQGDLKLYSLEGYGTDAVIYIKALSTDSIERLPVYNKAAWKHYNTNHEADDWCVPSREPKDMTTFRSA
Procedure, shortened: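 Recombinant His6-SUMO-PDHK1 was expressed in E. coli and purified on nickel resin. It was used at 0.25 µg/well on immobilized PDHA1 substrate (0.5 µg/well) with 10 µM ATP in 50 mM HEPES, 10 mM MgCl2 and 1 mM EGTA. Compounds were screened at 10 µM and percent inhibition was recorded. Detection used anti-p-PDHA1(S293) for 1 h and HRP secondary antibody for 1 h, then o-phenylenediamine, read at OD490.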

[5] = target: T2, [Pyruvate dehydrogenase (acetyl-transferring)] kinase isozyme 1, mitochondrial; assay: Inhibition of recombinant PDHK1 (unknown origin) expressed in Escherichia coli incubated for 1 hr by ELISA
Heat shock protein HSP90 [6] = target: T1, Heat shock protein HSP90; assay: Inhibition of HSP90 in human NCI-H1299 cells assessed as reduction in HER2 protein levels at 10 uM incubated for 12 hrs by immunoblotting method; type: cell-based; procedure, shortened: as §1
Heat shock protein HSP90 [7] = target: T1, Heat shock protein HSP90; assay: Inhibition of HSP90 in human NCI-H1299 cells assessed as increase in HSP70 protein levels at 10 uM incubated for 12 hrs by immunoblotting method; type: cell-based; procedure, shortened: as §1
NCI-H1299 [8] = assay: Increase in oxygen consumption rate/extracellular acidification rate ratio in human NCI-H1299 cells at incubated for 12 hrs; type: functional, cell-based
[9] = target: T2, [Pyruvate dehydrogenase (acetyl-transferring)] kinase isozyme 1, mitochondrial; settings: NCI-H1299, 10 mM
NCI-H1299 [10] = assay: Increase in oxygen consumption rate in human NCI-H1299 cells at 10 mM incubated for 12 hrs; type: functional, cell-based
Procedure, shortened: (§2)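 NCI-H1299 cells were pre-treated with compound for 12 h, then oxygen consumption rate and extracellular acidification rate were read on an XF96 extracellular flux analyzer.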

NCI-H1299 [11] = assay: Reduction in extracellular acidification rate in human NCI-H1299 cells at 10 mM incubated for 12 hrs; type: functional, cell-based; procedure, shortened: as §2
[12] = Apparent permeability from basolateral to apical side in human Caco2 cells; settings: Caco-2
[13] = Efflux ratio in human Caco2 cells; settings: Caco-2
[14] = Apparent permeability from apical to basolateral side in human Caco2 cells; settings: Caco-2
NCI-H1299 [15] = assay: Reduction in oxygen consumption rate in human NCI-H1299 cells at 10 uM incubated for 12 hrs; type: functional, cell-based
Procedure, shortened: (§3)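 Cells pre-treated with varying concentrations of compound for 12 h, then oxygen consumption rate and extracellular acidification rate measured on an XF96 extracellular flux analyzer; ECAR/OCR ratio calculated from these readings.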

[16] = target: T2, [Pyruvate dehydrogenase (acetyl-transferring)] kinase isozyme 1, mitochondrial; settings: NCI-H1299, 10 uM
NCI-H1299 [17] = assay: Reduction in extracellular acidification rate in human NCI-H1299 cells at 10 uM incubated for 12 hrs; type: functional, cell-based; procedure, shortened: as §3
[18] = target: [Pyruvate dehydrogenase (acetyl-transferring)] kinase isozyme 4, mitochondrial (Homo sapiens, UniProt Q16654); assay: Inhibition of recombinant PDHK4 (unknown origin) expressed in Escherichia coli incubated for 1 hr by ELISA
Sequence of [Pyruvate dehydrogenase (acetyl-transferring)] kinase isozyme 4, mitochondrial (Q16654 whole entry): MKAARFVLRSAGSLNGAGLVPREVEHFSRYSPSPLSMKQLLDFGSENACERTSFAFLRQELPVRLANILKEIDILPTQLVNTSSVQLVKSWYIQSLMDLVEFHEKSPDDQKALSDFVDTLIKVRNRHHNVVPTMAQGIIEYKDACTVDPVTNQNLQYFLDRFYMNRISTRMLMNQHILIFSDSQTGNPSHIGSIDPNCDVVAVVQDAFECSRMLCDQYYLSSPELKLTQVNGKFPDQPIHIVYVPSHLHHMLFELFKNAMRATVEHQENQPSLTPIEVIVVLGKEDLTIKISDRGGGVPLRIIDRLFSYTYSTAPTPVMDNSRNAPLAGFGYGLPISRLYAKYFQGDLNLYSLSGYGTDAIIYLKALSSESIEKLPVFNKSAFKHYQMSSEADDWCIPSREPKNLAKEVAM

NCI-H1299 [19] = assay: Increase in oxygen consumption rate/extracellular acidification rate ratio in human NCI-H1299 cells at 10 uM incubated for 12 hrs; type: functional, cell-based
NCI-H1299 [20] = assay: Antiproliferative activity against human NCI-H1299 cells after 72 hrs by CCK8 assay; type: functional, cell-based
Procedure, shortened: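 NCI-H1299 cells seeded at 3000 per well; test compound at a range of concentrations added the next day, vehicle DMSO as control; proliferation read by CCK8 kit after 72 h; IC50 derived from dose–response.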

[21] = target: [Pyruvate dehydrogenase (acetyl-transferring)] kinase isozyme 2, mitochondrial (Homo sapiens, UniProt Q15119); assay: Inhibition of recombinant PDHK2 (unknown origin) expressed in Escherichia coli incubated for 1 hr by ELISA
NCI-H1299 [22] = assay: Increase in ROS production in human NCI-H1299 cells at incubated for 12 hrs by DCFH-DA staining based fluorescence assay; type: functional, cell-based
Procedure, shortened: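 Cells loaded with 5 µmol/L DCFH-DA in fresh medium for 30 min after compound treatment, washed with PBS, and intracellular ROS read as fluorescence intensity by flow cytometry.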

[23] = target: T3, [Pyruvate dehydrogenase (acetyl-transferring)] kinase isozyme 3, mitochondrial (Homo sapiens, UniProt Q15120); assay: Inhibition of recombinant PDHK3 (unknown origin) expressed in Escherichia coli incubated for 1 hr by ELISA
T3 sequence (Q15120 whole entry): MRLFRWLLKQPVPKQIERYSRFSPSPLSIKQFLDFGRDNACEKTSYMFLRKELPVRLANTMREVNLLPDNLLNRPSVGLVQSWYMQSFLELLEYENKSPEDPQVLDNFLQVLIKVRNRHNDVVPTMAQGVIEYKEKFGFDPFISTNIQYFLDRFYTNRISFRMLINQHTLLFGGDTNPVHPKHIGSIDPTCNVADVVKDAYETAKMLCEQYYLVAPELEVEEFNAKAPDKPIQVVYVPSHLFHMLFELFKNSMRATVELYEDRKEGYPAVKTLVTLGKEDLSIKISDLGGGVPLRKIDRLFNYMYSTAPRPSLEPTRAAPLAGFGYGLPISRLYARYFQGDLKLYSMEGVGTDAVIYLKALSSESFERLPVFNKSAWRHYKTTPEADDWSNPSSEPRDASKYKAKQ

[24] = target: T3, [Pyruvate dehydrogenase (acetyl-transferring)] kinase isozyme 3, mitochondrial; assay: Inhibition of PDHK3 (unknown origin)
Procedure, shortened: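 PDHK3 was expressed in E. coli as a His6-SUMO fusion and purified on nickel resin. The substrate was His6-SUMO-PDHA1, immobilized at 0.5 µg/well, with enzyme at 0.25 µg/well and 10 µM ATP in 50 mM HEPES, 10 mM MgCl2 and 1 mM EGTA. Phosphorylation was detected with anti-p-PDHA1(S293) for 1 h, then HRP secondary antibody for 1 h. Colour was developed with o-phenylenediamine and read at OD490. IC50 came from a four-parameter fit.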

[25] = target: T2, [Pyruvate dehydrogenase (acetyl-transferring)] kinase isozyme 1, mitochondrial; assay: Inhibition of PDHK1 (unknown origin)
NCI-H1299 [26] = assay: Reduction in oxygen consumption rate in human NCI-H1299 cells incubated for 12 hrs; type: functional, cell-based; procedure, shortened: as §3

| Structure (SMILES) | inhibition (Heat shock protein HSP90 [1]) | IC50 (Heat shock protein HSP90 [2]) [nM] | inhibition (Heat shock protein HSP90 [3]) | inhibition [4] [%] | IC50 [5] [nM] | inhibition (Heat shock protein HSP90 [6]) | inhibition (Heat shock protein HSP90 [7]) | Papp B→A [12] [×10⁻⁶ cm/s] | efflux ratio [13] | Papp A→B [14] [×10⁻⁶ cm/s] | further results |
| --- | --- | --- | --- | --- | --- | --- | --- | --- | --- | --- | --- |
| COc1ccc(-c2c(C(=O)NC3CCN(CC4CC4)CC3)noc2-c2cc(Cl)c(O)cc2O)cc1 | Active | 39 | Active | > 50 | 28 | Active | Active |  |  |  |  |
| CC1(C)CC(=O)c2c(C(F)(F)F)nn(-c3ccc(C(N)=O)c(N[C@H]4CC[C@H](O)CC4)c3)c2C1 |  |  |  |  |  |  |  |  |  |  | Activity (NCI-H1299 [8]): inactive |
| O=C(O)C(Cl)Cl |  |  |  |  |  |  |  |  |  |  | inhibition [9]: Active; inhibition (NCI-H1299 [10]): Active; inhibition (NCI-H1299 [11]): Active |
| COc1cccc(N2CCN(C(=O)/C=C/c3noc(-c4cc(Cl)c(O)cc4O)c3-c3ccc(O)cc3)CC2)c1 | Active | 666 | Active | > 50 | 776 | Active | Active | 15 | 2.29 | 6.54 |  |
| COc1ccc(CN2CCC(NC(=O)c3noc(-c4cc(Cl)c(O)cc4O)c3-c3ccc(OC)cc3)CC2)cc1 | Active | 16 | Active | > 50 | 17 | Active | Active | 8.7 | 9.04 | 0.962 |  |
| COc1ccccc1N1CCN(C(=O)/C=C/c2noc(-c3cc(Cl)c(O)cc3O)c2-c2ccc(O)cc2)CC1 | Active | 512 | Active | > 50 | 604 | Active | Active | 15.5 | 1.38 | 11.2 | inhibition (NCI-H1299 [15]): Active; inhibition [16]: Active; inhibition (NCI-H1299 [17]): Active; IC50 [18]: 1740 nM; Activity (NCI-H1299 [19]): Active; inhibition (NCI-H1299 [20]): Dose-dependent effect; IC50 (NCI-H1299 [20]; NCI-H1299, 72 h): 9210 nM; IC50 [21]: 1130 nM; Activity (NCI-H1299 [22]): Active; IC50 [23]: 5340 nM |
| C[C@@H]1C[C@H]2O[C@@H]2/C=C\C=C\C(=O)Cc2c(Cl)c(O)cc(O)c2C(=O)O1 [RADICICOL] |  |  |  |  |  |  |  |  |  |  | IC50 [24]: 230000 nM; IC50 [25]: 400000 nM |
| COc1c(C)cnc(Cn2cnc3c(Cl)nc(N)nc32)c1C |  |  |  |  |  |  |  |  |  |  | inhibition (NCI-H1299 [26]): Active |
| CC(C)NCCCn1c(Sc2cc3c(cc2I)OCO3)nc2c(N)ncnc21 |  |  |  |  |  |  |  |  |  |  | inhibition (NCI-H1299 [26]): Active |
| COc1ccc(-c2c(C(=O)NC3CCN(Cc4ccccc4)CC3)noc2-c2cc(Cl)c(O)cc2O)cc1 | Active | 36 | Active | > 50 | 25 | Active | Active |  |  |  |  |
| COc1ccc(-c2c(/C=C/C(=O)N3CCN(c4ncccn4)CC3)noc2-c2cc(Cl)c(O)cc2O)cc1 | Active | 208 | Active | > 50 | 1070 | Active | Active | 5.09 | 0.74 | 6.9 |  |
| CC(C)c1cc(-c2n[nH]c(=O)n2-c2ccc3c(ccn3C)c2)c(O)cc1O |  |  |  |  |  |  |  |  |  |  | Activity (NCI-H1299 [8]): inactive |
| CO[C@H]1/C=C\C=C(/C)C(=O)NC2=CC(=O)C(NCCN(C)C)=C(C[C@@H](C)C[C@H](OC)[C@H](O)[C@@H](C)/C=C(\C)[C@@H]1OC(N)=O)C2=O |  |  |  |  |  |  |  |  |  |  | inhibition (NCI-H1299 [26]): Active |

Source: ChEMBL document CHEMBL3352550, “Discovery and optimization of 4,5-diarylisoxazoles as potent dual inhibitors of pyruvate dehydrogenase kinase and heat shock protein 90” (J Med Chem, 2014)
